This is an account of results in ChEMBL document CHEMBL2016575, “The chemical synthesis of metabolically stabilized 2-OMe-LPA analogues and preliminary studies of their inhibitory activity toward autotaxin” (Bioorg Med Chem Lett, 2012).

Each structure is given as a SMILES string.

The target of data set [1] is T1, Autotaxin (Homo sapiens, UniProt Q13822). Put plainly: Inhibition of human recombinant autotaxin expressed in insect Sf9 cells using FS-3 as substrate at 1 uM preincubated for 10 mins prior substrate addition measured up to 60 mins by FRET-based analysis.
Data set [2] deals with T1, Autotaxin. In words: Inhibition of human recombinant autotaxin expressed in insect Sf9 cells using FS-3 as substrate preincubated for 10 mins prior substrate addition measured up to 60 mins by FRET-based analysis.
Data set [3] is described as follows: Metabolic stability of the compound assessed as reduction in dephosphorylation at […] after 24 hrs by phosphomolybdate blue assay in presence of bovine intestinal mucosal alkaline phosphatase. Format: ADME. Conditions: cattle, isolated protein. Put shortly:
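Substrate incubated with the phosphatase at 37 °C for 24 h. Dephosphorylation is followed by quantifying liberated inorganic phosphate with a modified phosphomolybdate blue assay.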

As a reminder, the inhibition is the relative decrease from the control value, in per cent. The term IC50 denotes the concentration needed to halve the response being measured.

In the case of `CCCCCCCCCCCCCCCCCC(=O)OCC(COP(=O)(O)O)OC` (stereo not given), the inhibition in data set [1] came to 49.7%. The concentration for half-maximal inhibition (IC50) in data set [2] is 1010 nM.

Consider `CCCCCCCCCCCCCCCCCC(=O)OC[C@@H](O)CC(Br)P(=O)(O)O` (stereo not given in full), for which the inhibition in data set [1] is 86.1%. In addition, in data set [3], the Stability result is on record as “Stable”. Moreover, the IC50 in data set [2] is 170 nM.

`CCCCCCCCCCCCCCCC(=O)OCC(COP(=O)(O)S)OC` (stereo not given): the inhibition in data set [1] was 64.7%. Besides, in data set [2], the concentration for half-maximal inhibition (IC50) came to 512 nM.

On to `CCCCCCCCCCCCCC(=O)OCC(COP(=O)(O)S)OC` (stereo not given), for which, in data set [1], the inhibition was determined as 62.3%. In addition, the 50% inhibitory concentration (IC50) in data set [2] turned out to be 596 nM.

Regarding `CCCCCCCCCCCCCCCCCC(=O)OCC(COP(=O)(O)S)OC` (stereo not given), the inhibition in data set [1] is 35.5%. In data set [2], the 50% inhibitory concentration (IC50) amounted to 2420 nM.

On to `CCCCCCCC/C=C\CCCCCCCC(=O)OCC(COP(=O)(O)S)OC` (stereo not given), for which the inhibition in data set [1] turned out to be 77.8%. The concentration for half-maximal inhibition (IC50) in data set [2] worked out at 356 nM.

For the compound `CCCCCCCC/C=C\CCCCCCCC(=O)OCC(COP(=O)(O)O)OC` (stereo not given), in data set [1], the inhibition amounted to 81.3%. The Stability result in data set [3] is “Stable”. For the same compound, the IC50 in data set [2] stood at 220 nM.

On to `CCCCCCCCCCCCCC(=O)OCC(COP(=O)(O)O)OC` (stereo not given), for which, in data set [1], the inhibition worked out at 57.7%. For the same compound, in data set [2], the half-inhibitory concentration (IC50) was determined as 704 nM.

Turning to `CCCCCCCCCCCC(=O)OCC(COP(=O)(O)O)OC` (stereo not given), in data set [1], the inhibition was found to be 45.5%. The half-inhibitory concentration (IC50) in data set [2] was 1200 nM.

As to `CCCCCCCCCCCC(=O)OCC(COP(=O)(O)S)OC` (stereo not given), in data set [1], the inhibition was 36.7%. Further, the 50% inhibitory concentration (IC50) in data set [2] was found to be 2410 nM.

Consider `CCCCCCCCCCCCCCCC(=O)OCC(COP(=O)(O)O)OC` (stereo not given), for which, in data set [1], the inhibition was determined as 74.5%. In data set [2], the 50% inhibitory concentration (IC50) amounted to 361 nM.

Take `CCCCCCCC/C=C\CCCCCCCC(=O)OC[C@@H](O)COP(=O)(O)O` [LYSOPHOSPHATIDIC ACID]: in data set [3], the Stability entry was “Unstable”.
